Reference: ChEMBL document CHEMBL3856201, “5,10b-Ethanophenanthridine amaryllidaceae alkaloids inspire the discovery of novel bicyclic ring systems with activity against drug resistant cancer cells” (2016)

Assays:
[1] = tested on: MES-SA; assay: Selectivity ratio of GI50 for human MES-SA/Dx5 cells to GI50 for human MES-SA cells; assay type: functional
Method in brief: (§1)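 Parent MES-SA and MES-SA/Dx5 uterine sarcoma cells were grown in RPMI-1640 with 10% FBS. The Dx5 line was kept in 500 nM doxorubicin after stepwise selection from 100 nM in twofold steps, about 2 passages per step. MTT assay used 0.001–100 µM compound for 48–96 h, with 0.1% DMSO and 1 µM phenyl arsine oxide controls. The ratio is the Dx5 GI50 divided by the parent GI50.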

[2] = Antiproliferative activity against human MCF7 cells after 48 hrs by MTT assay; assay type: functional; conditions: MCF7, 48 h
Method in brief: (§2)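 HeLa cells were cultured in DMEM + 10% FBS and MCF-7 cells in RPMI + 10% FBS, both at 37 °C under 5% CO2. Compounds were diluted from DMSO stocks and applied for 48 h. Viability was read by MTT relative to DMSO control. The value is the concentration reducing viability by 50%, ±SD from two independent experiments of 4 replicates each.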

[3] = Antiproliferative activity against human HeLa cells after 48 hrs by MTT assay; assay type: functional; method in brief: as §2
[4] = Antiproliferative activity against drug-resistant human U87 cells after 48 to 96 hrs by MTT assay; assay type: functional, U-87MG ATCC; conditions: U-87 MG
Method in brief: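 U87 cells grown in DMEM with glutamine, gentamicin and penicillin-streptomycin (37 °C, 95% humidity, 5% CO2) were seeded and then treated with 0.001–100 µM compound for 48–96 h. Readout was MTT. Controls were 0.1% DMSO and 1 µM phenyl arsine oxide. The value is the average concentration reducing viability 50%.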

[5] = Antiproliferative activity against drug-resistant human A549 cells after 48 to 96 hrs by MTT assay; assay type: functional
Method in brief: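 A549 cells grown in RPMI with 10% heat-inactivated FBS, 4 mM glutamine and antibiotics at 37 °C under 5% CO2. Compounds came from 100 or 50 mM DMSO stocks and were tested at 0.001–100 µM for 48–96 h. Read-out was MTT. The value is the mean concentration giving 50% viability loss, with varied replicate numbers. Controls were 0.1% DMSO (negative) and 1 µM phenyl arsine oxide (positive).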

[6] = Antiproliferative activity against human MES-SA/Dx5 cells after 48 to 96 hrs by MTT assay; assay type: functional; method in brief: as §1
[7] = Antiproliferative activity against drug-resistant human T98G cells after 48 to 96 hrs by MTT assay; assay type: functional
Method in brief: (§3)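 MTT read-out. T98G and Hs683 cells were grown in DMEM with 10% FBS, glutamine, gentamicin and penicillin-streptomycin at 37 °C and 5% CO2. Compounds came from 100 or 50 mM DMSO stocks and were tested at 0.001–100 µM for 48–96 h. Controls were 0.1% DMSO (negative) and 1 µM phenyl arsine oxide (positive). The value is the mean concentration giving 50% viability loss; replicate number varied.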

[8] = Antiproliferative activity against drug-resistant human U373 cells after 48 to 96 hrs by MTT assay; assay type: functional, U-373MG ATCC; conditions: U373 MG
Method in brief: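 Culture was RPMI with 10% heat-inactivated FBS plus glutamine and antibiotics for U373 cells. Compound exposure was 0.001–100 µM for 48–96 h, with 0.1% DMSO and 1 µM phenyl arsine oxide as controls. The MTT assay gave the average concentration cutting viability by 50%; replicate numbers varied.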

[9] = Antiproliferative activity against drug-resistant human U251 cells after 48 to 96 hrs by MTT assay; assay type: functional; conditions: U-251
Method in brief: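 U251 cells were kept in 10% MEM with glutamine, gentamicin and penicillin-streptomycin at 37 °C and 5% CO2. After seeding they were grown 24–72 h and then given compounds at 0.001–100 µM (from 100 or 50 mM DMSO stocks) for 48–96 h. Viability was read by MTT. Vehicle control was 0.1% DMSO; 1 µM phenyl arsine oxide served as positive control. The result is the average 50%-viability-reducing concentration.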

[10] = Antiproliferative activity against drug-sensitive human Hs683 cells after 48 to 96 hrs by MTT assay; assay type: functional; conditions: Hs 683; method in brief: as §3
[11] = Antiproliferative activity against human MES-SA cells after 48 to 96 hrs by MTT assay; assay type: functional; method in brief: as §1
[12] = Antiproliferative activity against patient-derived TMZ-resistant GBM 031810 cells over-expressing MGMT after 48 to 96 hrs by MTT assay; assay type: functional; conditions: Homo sapiens
[13] = Antiproliferative activity against patient-derived TMZ-sensitive GBM 090909 cells after 48 to 96 hrs by MTT assay; assay type: functional; conditions: Homo sapiens
Method in brief: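 Primary GBM neurosphere cultures came from resected patient tumour. Tissue was minced, dissociated with 100 U/mL collagenase in neurobasal medium for 30 min at 37 °C, filtered through 70 µm, spun at 200 × g for 5 min, and grown in ultra-low attachment wells in neurobasal medium with B27. Compounds were applied at 0.001–100 µM for 48–96 h. MTT gave the average 50%-viability concentration.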

CC[C@]1(O)C[C@@H]2CN(CCc3c([nH]c4ccccc34)[C@@](C(=O)OC)(c3cc4c(cc3OC)N(C)[C@H]3[C@@](O)(C(=O)OC)[C@H](OC(C)=O)[C@]5(CC)C=CCN6CC[C@]43[C@@H]65)C2)C1 [VINBLASTINE]
RatioGI50 [1]: >1000

O=C1C=CC2(C=C1)CCN(C(=O)C(F)(F)F)Cc1cc3c(cc12)OCO3
GI50 [2]: 30 µM | GI50 [3]: 24 µM

COc1cc2c(cc1OCc1ccccc1)[C@@]13C=CC(=O)C[C@@H]1[N@](CC3)C2
GI50 [2]: 17 µM | GI50 [3]: 17 µM

COc1cc2c(cc1OCc1ccccc1)C1(C=CC(=O)C=C1)CCN(C(=O)C(F)(F)F)C2
GI50 [2]: 34 µM | GI50 [3]: 34 µM

C#CCCCC(=O)Oc1cc2c(cc1OC)[C@@]13C=CC(=O)C[C@@H]1[N@](CC3)C2
GI50 [2]: 53 µM | GI50 [3]: 43 µM

O=C1C=C[C@]23CC[N@](Cc4cc(OCc5ccccc5)ccc42)[C@H]3C1
GI50 [2]: 14 µM | GI50 [3]: 8 µM

O=C1C=C[C@]23CC[N@](Cc4cc5c(cc42)OCO5)[C@H]3C1
GI50 [2]: 24 µM | GI50 [3]: 25 µM

O=C1C=C[C@]23CC[N@](Cc4c2ccc2c4OCO2)[C@H]3C1
GI50 [2]: 73 µM | GI50 [3]: 61 µM

O=C1C=CC2(C=C1)CCN(C(=O)C(F)(F)F)Cc1cccc(OCc3ccccc3)c12
GI50 [2]: 14 µM | GI50 [3]: 11 µM

O=C1C=C[C@]23CC[N@](Cc4cc(OCc5ccccc5)c(OCc5ccccc5)cc42)[C@H]3C1
GI50 [4]: 5 µM | GI50 [5]: 4 µM | GI50 [6]: 7 µM | GI50 [7]: 7 µM | GI50 [8]: 7 µM | GI50 [2]: 4 µM | GI50 [9]: 5 µM | GI50 [10]: 6 µM | GI50 [11]: 2 µM | GI50 [3]: 3 µM

COc1cc2c(cc1OC)[C@@]13C=CC(=O)C[C@@H]1[N@](CC3)C2
GI50 [2]: > 100 µM | GI50 [3]: 64 µM

O=C1C=CC2(C=C1)CCN(C(=O)C(F)(F)F)Cc1cc3c(cc12)OCCO3
GI50 [2]: 34 µM | GI50 [3]: 21 µM

O=C1C=CC2(C=C1)CCN(C(=O)C(F)(F)F)Cc1c2ccc2c1OCO2
GI50 [2]: > 100 µM | GI50 [3]: > 100 µM

Cn1nnc2c(C(N)=O)ncn2c1=O [TEMOZOLOMIDE]
GI50 [12]: > 1000 µM | GI50 [13]: 50 µM

COc1cc2c(cc1OC(=O)c1ccccc1)C[N@@]1CC[C@@]23C=CC(=O)C[C@H]13
GI50 [2]: 45 µM | GI50 [3]: 35 µM

COc1cc2c(cc1O)C[N@@]1CC[C@@]23C=CC(=O)C[C@H]13
GI50 [2]: > 100 µM | GI50 [3]: > 100 µM

COc1cc2c(cc1OCc1ccccc1)CN(C(=O)C(F)(F)F)CCC21C=CC(=O)C=C1
GI50 [2]: 48 µM | GI50 [3]: 38 µM
